Results on two molecules are retold here after article PMC8548355 (Medicinal Chemistry Research, 2021).

≈ marks a conversion by molar mass, not a printed value.

The test system of one experiment is VRSA VRS 4. As to the kind of experiment: MIC against clinical VRSA isolate VRS 4. In kind it is cell-based. The note with it: Staphylococcus aureus, read-out: MIC against VRSA VRS 4.
Experiment [1] deals with clinical MDR S. aureus isolates (MRSA and VRSA). Nature of the experiment: MIC against clinical MDR S. aureus isolates, whole panel. The experiment is classed as cell-based, Staphylococcus aureus. To be noted: nine MRSA and three VRSA strains.
The subject of the next experiment is MRSA NRS 10191. Nature of the experiment: MIC against clinical MRSA isolate NRS 10191. The experiment is classed as cell-based. To be noted: Staphylococcus aureus, MRSA|NRS10191, read-out: MIC against MRSA NRS 10191.
The subject of another experiment is A. baumannii BAA 1605. Nature of the experiment: MIC by broth microdilution against A. baumannii BAA 1605. The experiment is classed as cell-based. The note with it: Acinetobacter baumannii, BAA1605, read-out: MIC against A. baumannii BAA 1605. In general terms: Broth dilution looks for growth in wells or tubes with falling amounts of substance.
In a further experiment the test system is MRSA NRS 10186. As to the kind of experiment: MIC against clinical MRSA isolate NRS 10186. In kind it is cell-based. To be noted: Staphylococcus aureus, MRSA|NRS10186, read-out: MIC against MRSA NRS 10186.
A further experiment relates to K. pneumoniae BAA 1705. Nature of the experiment: MIC by broth microdilution against K. pneumoniae BAA 1705. In kind it is cell-based. To be noted: Klebsiella pneumoniae, BAA1705, read-out: MIC against K. pneumoniae BAA 1705.
Experiment [2] concerns S. aureus ATCC 29213. As to the kind of experiment: Time–kill kinetics. In kind it is cell-based, Staphylococcus aureus. To be noted: 24 h. In short, it runs like this:
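Bacteria diluted to ~10^6 cfu/mL and exposed to test compound at 1× and 10× MIC, with controls, at 37 °C for 24 h. Samples taken at 1, 6 and 24 h, serially diluted ten-fold in PBS, and spread on MHA. Plates incubated at 37 °C for 24 h and colonies counted. Surviving cfu/mL plotted against time with and without compound.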

The next experiment deals with MRSA NRS 10129. As to the kind of experiment: MIC against clinical MRSA isolate NRS 10129. The experiment is classed as cell-based. The note with it: Staphylococcus aureus, MRSA|NRS10129, read-out: MIC against MRSA NRS 10129.
The test system of a further experiment is MRSA NRS 10193. As to the kind of experiment: MIC against clinical MRSA isolate NRS 10193. The experiment is classed as cell-based. The note with it: Staphylococcus aureus, MRSA|NRS10193, read-out: MIC against MRSA NRS 10193.
Experiment [3] has as its system S. aureus ATCC 29213 pre-formed biofilm. Nature of the experiment: Activity against pre-formed S. aureus biofilm. The experiment is classed as cell-based, Staphylococcus aureus. The note with it: 10× MIC, 24 h treatment, S. aureus ATCC 29213, compared to comparators. In short, it runs like this: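 Overnight culture in 1% TSB, shaken at 180 RPM at 37 °C, diluted 1:100 in fresh TSB. Biofilm grown statically for 48 h at 37 °C under an adhesive foil lid for low oxygen. Planktonic cells removed with three PBS (pH 7.4) rinses. Refilled with TSB containing test compound, 24 h at 37 °C. Washed, heat-fixed at 60 °C for 1 h, stained with 0.06% crystal violet for 10 min, eluted with 30% acetic acid, absorbance read at 600 nm.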

The test system of the next experiment is MRSA NRS 10198. As to the kind of experiment: MIC against clinical MRSA isolate NRS 10198. In kind it is cell-based. The note with it: Staphylococcus aureus, MRSA|NRS10198, read-out: MIC against MRSA NRS 10198.
Another experiment has as its system VRSA VRS 12. As to the kind of experiment: MIC against clinical VRSA isolate VRS 12. The experiment is classed as cell-based. To be noted: Staphylococcus aureus, read-out: MIC against VRSA VRS 12.
Experiment [4] has as its system S. aureus ATCC 29213. Nature of the experiment: MIC by broth microdilution against S. aureus ATCC 29213. In kind it is cell-based, Staphylococcus aureus. The note with it: Staphylococcus aureus, ATCC29213, read-out: MIC against S. aureus ATCC 29213, broth microdilution, 37 °C, 16–18 h.
For a further experiment, the system named is MRSA NRS 10100. Nature of the experiment: MIC against clinical MRSA isolate NRS 10100. The experiment is classed as cell-based. To be noted: Staphylococcus aureus, MRSA|NRS10100, read-out: MIC against MRSA NRS 10100.
Another experiment deals with MRSA NRS 10192. As to the kind of experiment: MIC against clinical MRSA isolate NRS 10192. The experiment is classed as cell-based. The note with it: Staphylococcus aureus, MRSA|NRS10192, read-out: MIC against MRSA NRS 10192.
The next experiment has as its system VRSA VRS 1. As to the kind of experiment: MIC against clinical VRSA isolate VRS 1. The experiment is classed as cell-based. The note with it: Staphylococcus aureus, read-out: MIC against VRSA VRS 1.
In a further experiment the test system is E. coli ATCC 25922. As to the kind of experiment: MIC by broth microdilution against E. coli ATCC 25922. In kind it is cell-based. The note with it: Escherichia coli, ATCC25922, read-out: MIC against E. coli ATCC 25922.
Experiment [5] has as its system S. aureus ATCC 29213. Nature of the experiment: Drug interaction of 22 with FDA-approved drugs, checkerboard method. In kind it is cell-based, Staphylococcus aureus. To be noted: Staphylococcus aureus, ATCC29213, 24 h, read-out: MIC (drug alone).
The test system of another experiment is MRSA NRS 10194. Nature of the experiment: MIC against clinical MRSA isolate NRS 10194. The experiment is classed as cell-based. To be noted: Staphylococcus aureus, MRSA|NRS10194, read-out: MIC against MRSA NRS 10194.
The test system of a further experiment is MRSA NRS 10119. Nature of the experiment: MIC against clinical MRSA isolate NRS 10119. The experiment is classed as cell-based. To be noted: Staphylococcus aureus, MRSA|NRS10119, read-out: MIC against MRSA NRS 10119.
In the next experiment the test system is S. aureus. The note with it: similar activity to 20–23; cited from earlier work.

As a reminder, the MIC is the lowest concentration that inhibits growth of the organism. On to `O=C(Nc1ccc(Br)c(C(F)(F)F)c1)c1cc(Cl)ccc1O` [Compound 22, 5-Chloro-N-(4ʹ-bromo-3ʹ-(trifluoromethyl)phenyl)-2-hydroxybenzamide], for which the MIC in the experiment with VRSA VRS 4 is 0.0625 µg/mL (≈ 0.158 µM); with MRSA NRS 10191, 0.0625 µg/mL (≈ 0.158 µM); in the experiment on A. baumannii BAA 1605 it was more than 64 µg/mL; with MRSA NRS 10186, 0.0625 µg/mL (≈ 0.158 µM); in the experiment on K. pneumoniae BAA 1705, more than 64 µg/mL; with MRSA NRS 10129, 0.0625 µg/mL (≈ 0.158 µM). Moreover, the MIC came to 0.0625 µg/mL (≈ 0.158 µM) in the experiment on MRSA NRS 10193; 0.0625 µg/mL (≈ 0.158 µM) in the experiment with MRSA NRS 10198; 0.0625 µg/mL (≈ 0.158 µM) in the experiment with VRSA VRS 12; 0.25 µg/mL (≈ 0.634 µM) in the experiment on S. aureus ATCC 29213 [4]; 0.0625 µg/mL (≈ 0.158 µM) in the experiment with MRSA NRS 10100; 0.0312 µg/mL (≈ 0.0791 µM) in the experiment with MRSA NRS 10192. Further, the MIC in the experiment on VRSA VRS 1 is 0.0312 µg/mL (≈ 0.0791 µM); in the experiment with E. coli ATCC 25922 it was more than 64 µg/mL; with S. aureus ATCC 29213 [5], 0.5 µg/mL; in the experiment with MRSA NRS 10194, 0.0625 µg/mL (≈ 0.158 µM); in the experiment on MRSA NRS 10119, 0.0312 µg/mL (≈ 0.0791 µM). The “MIC against MRSA and VRSA isolates (range over the panel)” value in experiment [1] was in the range of 0.031 to 0.062 µg/mL. For the same molecule, the “Type of killing in time–kill kinetics (in words)” value with S. aureus ATCC 29213 [2] (1× and 10× MIC) is given as “concentration-dependent bactericidal activity”. In addition, the “cfu reduction in time–kill kinetics” value with S. aureus ATCC 29213 [2] (10× MIC) is reported as ~ 8 log10 cfu/mL. Further, in [3], the “Reduction in pre-formed biofilm” value is on record as “more significant reduction (P < 0.0005)”.
For `O=C(Nc1cc(C(F)(F)F)cc(C(F)(F)F)c1)c1cc(Cl)ccc1O` [IMD0354, N-[3,5-Bis(trifluoromethyl)phenyl]-5-chloro-2-hydroxybenzamide], the “MIC (reported)” value in the experiment with S. aureus is on record as 0.25 µg/mL (≈ 0.652 µM).
